Source: PubChem BioAssay
The source made the active and inactive calls.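 How the source made its calls, unless noted: active means NADPH fluorescence slope more negative than the mean of all samples by about 3 SD, 99.7% confidence; inactive means the rest.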

Experiments:
[1] = inhibitors of TNFa-induced NFkB p65 translocation, primary screen, imaging, HUVEC, MLSMR starter and 10KST1 sets (AID 438;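 active means inhibition above 20% together with a positive visual image hit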;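 further: compound added about 3h40 before a 20 min TNFalpha stimulation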;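 on inhibition: signal is the nuclear over cytoplasmic p65 intensity ratio per well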); conditions: HUVEC TNFa-induced p65 nuclear translocation; cell count: measured here: nuclei count (cytotoxicity indicator), at 2.08 µM; inhibition: at 2 µM, stronger effect = higher value, 0% TNFa-plus-vehicle, 100% no-TNFa wells
[2] = inhibitors of mutant huntingtin aggregation, primary screen, imaging, exon1htt(103Q)mCFP cells, high-content imaging (AID 483;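 active means visual image review flags a hit and inhibition of aggregation exceeds 20%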;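 further: compound exposure lasted 3 days before fixation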;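 on nuclei count: percent of the per-plate median nuclei count of sample wells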); conditions: exon1htt(103Q)mCFP cell line, aggregate imaging, at 2 µM; inhibition of aggregation: stronger effect = higher value; nuclei count: measured here: cell count, toxicity
[3] = inhibitors of E-selectin induction by TNFa, primary screen, imaging, HUVEC, immunofluorescence, MLSMR starter and 10KST1 sets (AID 487;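 active means visually confirmed hit in the image check and inhibition above 20%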;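 on inhibition: signal is fraction of cell area covered by stained E-selectin grains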;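 on nuclei count: 100% = median nuclei count of all wells on the same plate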); conditions: HUVEC TNFalpha-induced E-selectin immunofluorescence imaging, at 2 µM; inhibition: stronger effect = higher value; nuclei count: measured here: cell number, toxicity
[4] = target: Voltage-gated potassium channel subunit beta-2 (Rattus norvegicus) (UniProt P62483); assay: KvBeta enzyme negative modulators, primary screen, biochemical, NADPH fluorescence (AID 622;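 active means fluorescence slope higher than the sample average by over 3 SD, cut at about -0.22 in these data, passing the limit was not always enough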;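 further: slope of raw intensity against log time taken from 70 to 1610 s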); conditions: recombinant KvBeta, 4-cyanobenzaldehyde reduction, at 10 µM, stronger effect = higher value
[5] = target: Voltage-gated potassium channel subunit beta-2 (Rattus norvegicus) (UniProt P62483); assay: KvBeta positive modulators, primary screen, biochemical, NADPH fluorescence (AID 623); conditions: Recombinant KvBeta, NADPH fluorescence decrease slope, 10 min; at 10 µM; stronger effect = lower value;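 further: fluorescence intensity change per second fitted from 20 to 320 s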
[6] = target: Muscarinic acetylcholine receptor M4 (Homo sapiens) (UniProt P08173); assay: compounds altering M4/GIRK thallium flux, either direction, primary screen, M4 allosteric agonist project, cell-based, HEK293 M4/GIRK, BTC-AM (AID 625;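 active means fluorescence slope after compound addition differing from the mean of all tested samples at 99.7% confidence, mostly higher but some lower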;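 further: thallium influx through GIRK channels coupled to M4 in HEK293 cells with BTC-AM dye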); conditions: at 10 µM, actives lie on both sides
Outline: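 Assay system: HEK293 cells with M4 receptor and GIRK channels / Controls: carbachol and DMSO controls / Schedule: 1 h dye loading, 2 min kinetic read / Technique: kinetic fluorescence with BTC-AM dye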

[7] = inhibitors of Sendai virus-induced IRF3 signaling, primary screen, TLR/RLR signaling modifier project, cell-based, Sendai virus stimulus, luciferase, 10K MLSCN set (AID 602276;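 active means inhibition at or above 50% at 10 µM; inactive means inhibition below 50%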;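 further: firefly luciferase from ISG56 promoter only with Renilla not read in this screen; 0% = Sendai virus plus DMSO and 100% = medium plus DMSO without virus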); conditions: HEK293 RL24 IRF3 luciferase reporter, at 10 µM, stronger effect = higher value
[8] = inhibitors of poly I:C-induced TLR3 signaling, primary screen, cell-based, poly I:C stimulus, luciferase, 10K MLSCN set (AID 602277;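 active means inhibition of the reporter signal at or above 50%; inactive means inhibition below 50%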); conditions: HEK293-TLR3 RL24 IRF3 luciferase reporter, at 10 µM, stronger effect = higher value

Voltage-gated potassium channel subunit beta-2 (Rattus norvegicus), sequence (P62483 whole entry, looked up): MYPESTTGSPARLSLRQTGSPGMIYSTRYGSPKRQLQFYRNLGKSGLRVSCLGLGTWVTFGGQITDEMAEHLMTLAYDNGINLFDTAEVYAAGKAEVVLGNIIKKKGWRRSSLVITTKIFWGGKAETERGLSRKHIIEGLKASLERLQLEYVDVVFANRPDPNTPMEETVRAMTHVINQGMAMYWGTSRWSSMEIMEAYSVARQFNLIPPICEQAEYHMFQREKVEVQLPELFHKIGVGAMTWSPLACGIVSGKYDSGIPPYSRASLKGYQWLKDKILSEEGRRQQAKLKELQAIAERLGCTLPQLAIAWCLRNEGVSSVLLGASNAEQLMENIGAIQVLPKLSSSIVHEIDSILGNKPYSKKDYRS
Muscarinic acetylcholine receptor M4 (Homo sapiens), sequence (P08173 whole entry, looked up): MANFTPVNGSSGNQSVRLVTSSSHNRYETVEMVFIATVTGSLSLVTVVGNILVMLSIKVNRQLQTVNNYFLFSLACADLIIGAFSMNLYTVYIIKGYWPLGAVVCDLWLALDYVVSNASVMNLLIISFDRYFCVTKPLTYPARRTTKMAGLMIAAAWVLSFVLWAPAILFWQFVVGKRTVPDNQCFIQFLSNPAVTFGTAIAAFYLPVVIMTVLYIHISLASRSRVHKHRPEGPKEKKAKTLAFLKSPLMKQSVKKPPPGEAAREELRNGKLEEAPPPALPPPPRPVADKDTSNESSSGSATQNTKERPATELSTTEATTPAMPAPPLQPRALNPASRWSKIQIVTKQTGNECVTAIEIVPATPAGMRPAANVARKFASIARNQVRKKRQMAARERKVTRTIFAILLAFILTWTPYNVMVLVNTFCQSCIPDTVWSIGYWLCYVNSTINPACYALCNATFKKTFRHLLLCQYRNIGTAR

| Structure (SMILES) | cell count [1] | inhibition [1] | inhibition of aggregation [2] | nuclei count [2] | inhibition [3] | nuclei count [3] | fluorescence slope [4] | NADPH fluorescence slope [5] | fluorescence slope [6] | inhibition [7] | inhibition [8] |
| --- | --- | --- | --- | --- | --- | --- | --- | --- | --- | --- | --- |
| Cc1n[nH]c(C)c1S(=O)(=O)N1CCN(c2ccccn2)CC1 | 407 | -8.5% (inactive) | 12.4% (inactive) | 76% | -43.6% (inactive) | 108% | -0.485 (inactive) | 5e-05 (inactive) | 0.00681 (inactive) | -0.889% (inactive) | 2.25% (inactive) |
| Cc1ccc(-c2cc(C(=O)N3CCCC3)no2)cc1 | 471 | 7.3% (inactive) | -20.5% (inactive) | 19.5% | -1.1% (inactive) | 106% | -0.585 (inactive) | 1.3e-05 (inactive) | 0.00612 (inactive) | -46.7% (inactive) | -130% (inactive) |
| O=C(CCC(=O)N1CCN(S(=O)(=O)c2ccccc2)CC1)c1cccs1 | 633 | -1.3% (inactive) | -22.1% (inactive) | 102% | -176% (inactive) | 153% | -0.568 (inactive) | -7e-05 (inactive) | 0.00592 (inactive) | -5.43% (inactive) | -3.56% (inactive) |
| O=c1[nH]c2ccc(S(=O)(=O)N3CCN(C4CCCCC4)CC3)cc2[nH]c1=O | 264 | -7.8% (inactive) | -36.5% (inactive) | 90.7% | -52.5% (inactive) | 122% | -0.484 (inactive) | -0.000259 (inactive) | 0.00453 (inactive) | -0.0358% (inactive) | 6.71% (inactive) |
| CCN(CCNC(=O)C1CCN(S(=O)(=O)CC)CC1)c1ccccc1 | 446 | -14.7% (inactive) | 5.7% (inactive) | 86.2% | -93.7% (inactive) | 106% | -0.254 (inactive) | -2.8e-05 (inactive) | 0.00662 (inactive) | 15.8% (inactive) | 11.8% (inactive) |
| CCNC(=O)COc1ccc(Br)cc1Cl | 302 | 0% (inactive) | -7.5% (inactive) | 93.8% | 0.5% (inactive) | 109% | -0.547 (inactive) | 2.4e-05 (inactive) | 0.00609 (inactive) | -12.6% (inactive) | -57.4% (inactive) |
| O=C(c1cccn2c(=O)c3cc(Cl)ccc3nc12)N1CCOCC1 | 488 | -23.1% (inactive) | 10% (inactive) | 106% | -117% (inactive) | 140% | -0.027 (inactive) | 8.6e-06 (inactive) | 0.00457 (inactive) | 7.46% (inactive) | 19.6% (inactive) |
| COc1ccc(CCNC(=O)C2CCN(Cc3nc(-c4cccc(Cl)c4)oc3C)CC2)cc1OC | 400 | 6% (inactive) | 17.8% (inactive) | 94.3% | -12.2% (inactive) | 86.6% | -0.584 (inactive) | -1.7e-05 (inactive) | 0.00471 (inactive) | 6.77% (inactive) | -17.9% (inactive) |
| COc1ccc(C2C(=O)N(C3CCCCC3)CC(=O)N2Cc2ccco2)cc1 (stereo not drawn) | 632 | -15% (inactive) | -40.5% (inactive) | 124% | -26.6% (inactive) | 101% | -0.526 (inactive) | 1.7e-05 (inactive) | 0.00562 (inactive) | 16.7% (inactive) | 22.1% (inactive) |
| CCn1cc(C(=O)N2CCCC2)c(=O)c2cc(S(=O)(=O)N3CCOCC3)ccc21 | 542 | -1% (inactive) | -13.1% (inactive) | 100% | 14.8% (inactive) | 113% | -0.427 (inactive) | -7.4e-05 (inactive) | 0.00706 (inactive) | 1.49% (inactive) | 12.8% (inactive) |
| CC(C)NC(=O)NC(=O)COc1cccc2c1OC(C)(C)C2 | 749 | -10.1% (inactive) | -13.5% (inactive) | 105% | -16.4% (inactive) | 100% | -0.556 (inactive) | -2.9e-05 (inactive) | 0.00684 (inactive) | 17.1% (inactive) | 29.7% (inactive) |
| CCOC(=O)c1ccc(NC(=O)N2CCN(CCc3ccccc3)CC2)cc1 | 361 | 2.5% (inactive) | 18.6% (inactive) | 84.1% | 20.3% (inactive) | 75.8% | -0.475 (inactive) | -4.1e-05 (inactive) | 0.00422 (inactive) | 6.1% (inactive) | -14.9% (inactive) |
| N#Cc1c(N)n(CCNC(=O)c2cccs2)c2nc3ccccc3nc12 | 578 | 10.7% (inactive) | 17.7% (inactive) | 99.9% | 29.4% (inactive) | 105% | -0.0517 (inactive) | -2.6e-05 (inactive) | 0.00574 (inactive) | 9.96% (inactive) | -10% (inactive) |
| CCOc1ccccc1CN1C(=O)c2ccccc2C1C(=O)NCC1CCCO1 (stereo not drawn) | 350 | 7.9% (inactive) | 6.8% (inactive) | 107% | -214% (inactive) | 114% | -0.585 (inactive) | 2.5e-05 (inactive) | 0.00509 (inactive) | 7.6% (inactive) | 5.52% (inactive) |
| CCOC(=O)c1ccc(Oc2nc(NC)nc(OC)n2)cc1 | 635 | 6.8% (inactive) | -13.2% (inactive) | 98.2% | -41.5% (inactive) | 110% | -0.295 (inactive) | -1.6e-06 (inactive) | 0.00677 (inactive) | -7.27% (inactive) | 18.3% (inactive) |
| Cc1cncn1CCc1nc2c3ccccc3nc(=S)n2[nH]1 | 537 | 0% (inactive) | 4.4% (inactive) | 67.3% | -141% (inactive) | 110% | -0.432 (inactive) | 1.4e-06 (inactive) | 0.00558 (inactive) | 17% (inactive) | 28.8% (inactive) |
| CC1(C)CC(=O)C(C=NCCO)=C(O)C1 | 416 | -1.8% (inactive) | 57% (active) | 23.4% | -45.4% (inactive) | 123% | -0.243 (inactive) | -2.1e-05 (inactive) | 0.00793 (inactive) | 21.7% (inactive) | -0.595% (inactive) |
| CCCCn1nnnc1SCC(=O)Nc1cccc(C)n1 | 554 | -46.9% (inactive) | 9% (inactive) | 112% | -47.5% (inactive) | 107% | -0.329 (inactive) | -3.8e-05 (inactive) | 0.00669 (inactive) | -10.8% (inactive) | -6.38% (inactive) |
| Cc1nn(-c2ccc(F)cc2)c2nc(N)c(C#N)c(-c3cccs3)c12 | 483 | 5.7% (inactive) | 3% (inactive) | 81.1% | -126% (inactive) | 160% | -0.437 (inactive) | -1.4e-05 (inactive) | 0.00193 (inactive) | 12.4% (inactive) | 20.7% (inactive) |
| CCn1c(=O)cc(OCC(=O)NCCCN2CC(C)CC(C)C2)c2ccccc21 (stereo not drawn) | 395 | -5.5% (inactive) | -18.3% (inactive) | 111% | -25% (inactive) | 123% | -0.511 (inactive) | -0.000129 (inactive) | 0.00485 (inactive) | 69.4% (active) | 55.8% (active) |
| Cc1cc(C)n(-c2nc(C)nc3c2cnn3-c2ccccc2)n1 | 427 | 9.2% (inactive) | -20.7% (inactive) | 97.3% | -60.5% (inactive) | 114% | -0.564 (inactive) | -3.8e-05 (inactive) | 0.0087 (inactive) | 20.1% (inactive) | 20.4% (inactive) |
| CCOC(=O)C1=C(c2ccccc2)Nc2nc(C)nn2C1c1cccc(OC)c1OC (stereo not drawn) | 613 | 1.7% (inactive) | -13.2% (inactive) | 111% | -152% (inactive) | 149% | -0.508 (inactive) | -0.000215 (inactive) | 0.00365 (inactive) | 5.33% (inactive) | 15.1% (inactive) |
| COc1cc(C)nc(NS(=O)(=O)c2ccc(C)cc2)n1 | 399 | 3.9% (inactive) | -0.3% (inactive) | 97.2% | -45.6% (inactive) | 109% | -0.563 (inactive) | -2.7e-05 (inactive) | 0.00648 (inactive) | 20.8% (inactive) | 23% (inactive) |
| CN(CC(=O)N1CCN(c2ccc(F)cc2)CC1)S(=O)(=O)c1ccc(F)cc1 | 389 | -5.2% (inactive) | -9.8% (inactive) | 103% | -100% (inactive) | 121% | -0.595 (inactive) | -6.1e-05 (inactive) | 0.00279 (inactive) | 11.3% (inactive) | -4.19% (inactive) |
| O=C(Cn1ccc2ccccc2c1=O)NCCC(=O)N1CCN(C2CCCCC2)CC1 | 510 | -3.8% (inactive) | 10.9% (inactive) | 83.8% | 15.7% (inactive) | 110% | -0.395 (inactive) | 2.2e-05 (inactive) | 0.00596 (inactive) | 9.9% (inactive) | 18.5% (inactive) |
| CCOC(=O)NC(c1ccccc1)C1CCCCC1=O (stereo not drawn) | 486 | -3.4% (inactive) | -0.1% (inactive) | 103% | -25.5% (inactive) | 105% | -0.565 (inactive) | 1e-05 (inactive) | 0.00674 (inactive) | 14.4% (inactive) | 18.4% (inactive) |
| CCOc1ccccc1NC(=O)CSc1c(C)n[nH]c1C | 333 | -2% (inactive) | -21.4% (inactive) | 120% | -17.1% (inactive) | 113% | -0.548 (inactive) | -1.7e-05 (inactive) | 0.00526 (inactive) | 1.91% (inactive) | 15.3% (inactive) |
| O=c1cc(COn2nnc3ccc(C(F)(F)F)cc32)nc2sccn12 | 379 | -22% (inactive) | -2.2% (inactive) | 109% | -51.6% (inactive) | 141% | -0.478 (inactive) | 3.2e-05 (inactive) | 0.00817 (inactive) | -2.54% (inactive) | 14.9% (inactive) |
